Data reported in publication PMC6750927 (Science Advances, 2019).

How the values were obtained:
[1] = molecular target: Cdc37, wild type (UniProt Q16543); assay: ITC
[2] = molecular target: Hsp90-Cdc37 PPI (Homo sapiens, UniProt P07900); assay: Hsp90-Cdc37 HTRF assay; type: binding; conditions: dose-dependent
Method in brief: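 His-tagged Hsp90 and GST-tagged Cdc37 premixed at 80 nM final in PBS with 200 mM KF, pH 7.4. Twofold dilutions of test compound (seven concentrations) added for 1 h at 37°C. HTRF read at excitation 320 nm, emission 665 and 620 nm; ratio = (665/620) × 10,000. n = 3 wells, from three independent experiments.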

[3] = molecular target: Hsp90 ATPase activity (Homo sapiens, UniProt P07900); assay: Hsp90 ATPase assay; type: biochemical
Method in brief: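 Hsp90 ATPase measured with an ADP Hunter Plus kit at 37°C. Compound, Hsp90 (5 μM as added) and ATP (100 μM as added) combined in equal parts for 1 h. Background taken without protein or compound; protein alone set as 100% activity. n = 3 wells, from three independent experiments.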

[4] = molecular target: Hsp90 ATP binding site (Homo sapiens, UniProt P07900); assay: ATP binding site competitive FP assay
Method in brief: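 Competition for the Hsp90 ATP site by fluorescence polarization with a fluorescein isothiocyanate–geldanamycin probe. Read at excitation 485 nm and emission 535 nm. Inhibition rate derived by a previously reported method. n = 3 wells, from three independent experiments.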

[5] = molecular target: Cdc37 R246A mutant (UniProt Q16543); assay: ITC
Sequence of Cdc37 R246A mutant (Q16543 whole entry R246A): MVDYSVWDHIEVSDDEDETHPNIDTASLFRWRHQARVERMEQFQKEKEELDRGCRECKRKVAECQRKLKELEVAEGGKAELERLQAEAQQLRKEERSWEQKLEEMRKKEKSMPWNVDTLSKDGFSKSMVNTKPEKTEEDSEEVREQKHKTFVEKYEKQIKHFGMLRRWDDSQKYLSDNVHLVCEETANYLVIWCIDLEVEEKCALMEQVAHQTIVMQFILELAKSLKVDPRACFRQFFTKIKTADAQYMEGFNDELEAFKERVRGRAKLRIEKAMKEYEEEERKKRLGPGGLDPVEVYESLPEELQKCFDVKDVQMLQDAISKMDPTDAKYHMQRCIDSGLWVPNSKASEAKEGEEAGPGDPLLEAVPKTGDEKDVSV

[6] = molecular target: Cdc37 Q208A mutant (UniProt Q16543); assay: ITC
Sequence of Cdc37 Q208A mutant (Q16543 whole entry Q208A): as the sequence (Q16543 whole entry R246A) above, with Q208A, A246R counted along it

Sequence of Cdc37, wild type (Q16543 whole entry): as the sequence (Q16543 whole entry R246A) above, with A246R counted along it

“Hsp90 Y61A mutant (from UniProt P07900 1-732) (natural protein)” was tested, and the Kd [1] was 6.85 µM.

In the case of “Hsp90 R46A mutant (from UniProt P07900 1-732) (natural protein)”, the Kd [1] is reported as 8.85 µM.

`CC(C)c1cc(C(=O)N2Cc3ccc(CN4CCN(C)CC4)cc3C2)c(O)cc1O` [AT13387] was tested, and the “inhibition of Hsp90-Cdc37 binding (IC50)” value [2] was “no activity”, the IC50 [3] was 0.16 µM and the IC50 [4] was 0.012 µM.

Work on “Heat shock protein 90 (Hsp90), wild type, His-tagged (from UniProt P07900 1-732) (natural protein)” yielded a Kd [5] of 6.02 µM, a Kd [6] of 3.51 µM and a Kd [1] of 2.17 µM.
